Experimental data as given in ChEMBL document CHEMBL4130564, “Indolylalkyltriphenylphosphonium Analogues Are Membrane-Depolarizing Mycobactericidal Agents” (ACS Med Chem Lett, 2017).
Active and inactive are the calls of the source. No cut-off for these calls is given here.

Test system: Mycobacterium tuberculosis
Test: Induction of membrane disruption in Mycobacterium bovis BCG ATCC 35734 harboring piniBAC-RFP assessed as increase in iniBAC cluster transactivation up to 100 uM after 24 hrs by RFP-based fluorescence assay
Assay type: functional, organism-based
Settings: BCG str. ATCC 35743
How it was run: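 Recombinant M. bovis carrying iniBAC promoter-driven RFP treated 24 h with 0.4–100 μM; promoter induction read as RFP fluorescence; isoniazid as positive control.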

Row | SMILES | Activity
1 | NNC(=O)c1ccncc1 | Active
2 | COc1cccc2ccn(CCCCC[P+](c3ccccc3)(c3ccccc3)c3ccccc3)c12.[I-] | inactive
